# Measurements pooled from the literature.
# Lines come from different studies, so protocols differ.
# Target: Cytoplasmic tyrosine-protein kinase BMX (BMX, Homo sapiens, UniProt P51813)
# Residues used in one study (P51813 1-675): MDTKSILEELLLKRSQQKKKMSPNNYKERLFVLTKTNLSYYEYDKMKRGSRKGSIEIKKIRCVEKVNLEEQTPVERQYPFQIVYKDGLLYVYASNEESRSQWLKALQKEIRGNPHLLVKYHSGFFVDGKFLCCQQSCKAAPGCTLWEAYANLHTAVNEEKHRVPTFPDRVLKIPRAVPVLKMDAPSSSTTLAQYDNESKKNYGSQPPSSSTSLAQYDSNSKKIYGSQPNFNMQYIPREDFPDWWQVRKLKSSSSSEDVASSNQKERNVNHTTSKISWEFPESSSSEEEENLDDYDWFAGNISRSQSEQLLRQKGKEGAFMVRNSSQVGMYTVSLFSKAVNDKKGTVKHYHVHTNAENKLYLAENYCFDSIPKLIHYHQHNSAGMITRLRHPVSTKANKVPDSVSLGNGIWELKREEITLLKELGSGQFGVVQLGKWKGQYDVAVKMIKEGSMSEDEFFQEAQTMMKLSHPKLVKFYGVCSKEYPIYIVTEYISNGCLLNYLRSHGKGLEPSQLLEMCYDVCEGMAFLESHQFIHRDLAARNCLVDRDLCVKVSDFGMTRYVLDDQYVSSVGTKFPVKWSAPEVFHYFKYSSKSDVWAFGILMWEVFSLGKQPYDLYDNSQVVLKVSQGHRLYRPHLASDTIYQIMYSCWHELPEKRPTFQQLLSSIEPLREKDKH
Compound,test,setting,remaining binding [%]
CCC(=N\O)/C(C)=C/c1ccc(F)cc1,"cell-free assay, competition with immobilised ligand",1 µM,83
C[C@H]1CCN(c2nccc(-c3cnn4ncccc34)n2)C1,binding,1 µM,84
O=C(O)[C@H]1[C@H](Cn2nnc3ccccc3c2=O)CC[C@@H]1C(=O)c1ccc(OCCC2CCOCC2)cc1,"cell-free assay, competition with immobilised ligand",1 µM,92
COc1cnc(Nc2cccc(S(N)(=O)=O)c2)nc1N1CCN(c2ccccc2)C(=O)C1,"binding, competition with immobilised ligand",1 µM,100
O=C(NCCCN1CCOCC1)c1ccc(Nc2nccc(-c3cc4ccccc4s3)n2)cc1,"binding, competition with immobilised ligand",1 µM,100
C=CC(=O)N1CCC(C(=O)NCC(=O)N2CCN(c3nc(-c4cnc(N)nc4C(F)F)nc(N4CCOCC4)n3)CC2)CC1,"binding, competition with immobilised ligand",1 µM,99
c1cncc(-c2cccc(Nc3nccc(NC4CCCCC4)n3)c2)c1,"binding, competition with immobilised ligand",10 µM,82
COc1ccnn2ncc(-c3ccnc(N(C)C)n3)c12,binding,1 µM,100
O=C(c1ccc(Nc2ncc(Cl)c(-c3ccc(Cl)s3)n2)cc1)N1CCC(N2CCCC2)CC1,"binding, competition with immobilised ligand",1 µM,79
CN(CCCC(F)(F)F)c1nccc(-c2cnn3ncccc23)n1,binding,1 µM,83
CN1CCN(c2cnc3c(C4CCN(C(=O)c5ccc(OC(F)(F)F)cc5N)CC4)ncnc3c2)CC1,"cell-free assay, competition with immobilised ligand",1 µM,100
CC1CCCN1c1nccc(-c2cnn3ncccc23)n1 (stereo not drawn),binding,1 µM,94
C[C@@H](c1cccc(C#N)c1)n1cc(Cl)cc(C(N)=O)c1=N,"cell-free assay, competition with immobilised ligand",1 µM,95
Nc1ncc2c(n1)-c1c([nH]c3ccc(C#CC4CC4)cc13)CCCC2,"binding, competition with immobilised ligand",1 µM,86
CN(C)c1nccc(-c2cnn3ncccc23)n1,binding,1 µM,87
Cc1cc(-n2nc(Cc3cc(F)cc(C(F)(F)F)c3)nc2C)ccc1C(N)=O,"cell-free assay, competition with immobilised ligand",1 µM,100
c1cnn2ncc(-c3ccnc(N4CCC45COC5)n3)c2c1,binding,1 µM,90
CCOCCn1cc(C(=O)Nc2ccc(-n3nc(-c4cccnc4)cc3C(F)(F)F)cn2)ccc1=O,"cell-free assay, competition with immobilised ligand",1 µM,84
CNC(=O)[C@@H]1CC[C@@H](n2c(-c3ccc4cnccc4c3)nc3ccc(C(=O)NCc4cccc(C(N)=O)c4)cc32)C1,"binding, competition with immobilised ligand",1 µM,100
O=C(Nc1c[nH]nc1C(=O)NC1CCNCC1)c1cc(F)cc(F)c1,"binding, competition with immobilised ligand",1 µM,100
O=C(c1ccc(Nc2nccc(-c3cc4ccccc4s3)n2)cc1)N1CCC(N2CCCC2)CC1,"binding, competition with immobilised ligand",1 µM,91
